From ChEMBL document CHEMBL1154150, “Synthesis and anticonvulsant activity of some new bishydrazones derived from 3,4-dipropyloxythiophene” (Eur J Med Chem, 2009)
Activity calls are given as the source filed them. The calls are words filed in the database; no cut-off is given here.

Legend:
Mus musculus [1] = assay: Neurotoxicity in CF1 mouse at 100 mg/kg, ip after 4 hrs by rotarod test; type: toxicity, organism-based; set-up: dose 100 mg/kg, route intraperitoneal; conditions: in vivo
Procedure, shortened: (§1)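 Rotorod neurotoxicity in male CF-1 mice (18–25 g) after i.p. compound in 0.5% methyl cellulose/water or PEG 200 at 30, 100 or 300 mg/kg; reported as number showing toxicity/number tested.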

Mus musculus [2] = assay: Neurotoxicity in CF1 mouse at 300 mg/kg, ip after 4 hrs by rotarod test; type: toxicity, organism-based; set-up: dose 300 mg/kg, route intraperitoneal; conditions: in vivo; procedure, shortened: as §1
Mus musculus [3] = assay: Anticonvulsant activity in CF1 mouse assessed as protection against maximal electroshock-induced seizures at 30 mg/kg, ip after 0.5 hrs; type: functional, organism-based; set-up: dose 30 mg/kg
Procedure, shortened: (§2)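 Male CF-1 albino mice (18–25 g), dosed i.p. at 30, 100 or 300 mg/kg in 0.5% methyl cellulose/water or PEG 200 (0.01 ml/g); tested at intervals after dosing; protection = abolition of hind limb tonic extensor component of MES seizure; scored as protected/tested.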

Mus musculus [4] = assay: Anticonvulsant activity in CF1 mouse assessed as protection against maximal electroshock-induced seizures at 30 mg/kg, ip after 4 hrs; type: functional, organism-based; set-up: dose 30 mg/kg; procedure, shortened: as §2
Mus musculus [5] = assay: Anticonvulsant activity in CF1 mouse assessed as protection against maximal electroshock-induced seizures at 100 mg/kg, ip after 0.5 hrs; type: functional, organism-based; set-up: dose 100 mg/kg; procedure, shortened: as §2
Mus musculus [6] = assay: Anticonvulsant activity in CF1 mouse assessed as protection against maximal electroshock-induced seizures at 100 mg/kg, ip after 4 hrs; type: functional, organism-based; set-up: dose 100 mg/kg; procedure, shortened: as §2
Mus musculus [7] = assay: Anticonvulsant activity in CF1 mouse assessed as protection against maximal electroshock-induced seizures at 300 mg/kg, ip after 0.5 hrs; type: functional, organism-based; set-up: dose 300 mg/kg; procedure, shortened: as §2
Mus musculus [8] = assay: Anticonvulsant activity in CF1 mouse assessed as protection against maximal electroshock-induced seizures at 300 mg/kg, ip after 4 hrs; type: functional, organism-based; set-up: dose 300 mg/kg; procedure, shortened: as §2
Mus musculus [9] = assay: Anticonvulsant activity in CF1 mouse assessed as protection against subcutaneous metrazole-induced seizures at 30 mg/kg, ip after 0.5 hrs; type: functional, organism-based; set-up: dose 30 mg/kg
Mus musculus [10] = assay: Anticonvulsant activity in CF1 mouse assessed as protection against subcutaneous metrazole-induced seizures at 30 mg/kg, ip after 4 hrs; type: functional, organism-based; set-up: dose 30 mg/kg
Mus musculus [11] = assay: Anticonvulsant activity in CF1 mouse assessed as protection against subcutaneous metrazole-induced seizures at 100 mg/kg, ip after 0.5 hrs; type: functional, organism-based; set-up: dose 100 mg/kg
Mus musculus [12] = assay: Anticonvulsant activity in CF1 mouse assessed as protection against subcutaneous metrazole-induced seizures at 100 mg/kg, ip after 4 hrs; type: functional, organism-based; set-up: dose 100 mg/kg
Mus musculus [13] = assay: Anticonvulsant activity in CF1 mouse assessed as protection against subcutaneous metrazole-induced seizures at 300 mg/kg, ip after 0.5 hrs; type: functional, organism-based; set-up: dose 300 mg/kg
Mus musculus [14] = assay: Anticonvulsant activity in CF1 mouse assessed as protection against subcutaneous metrazole-induced seizures at 300 mg/kg, ip after 4 hrs; type: functional, organism-based; set-up: dose 300 mg/kg
Mus musculus [15] = assay: Neurotoxicity in CF1 mouse at 30 mg/kg, ip after 0.5 hrs by rotarod test; type: toxicity, organism-based; set-up: dose 30 mg/kg, route intraperitoneal; conditions: in vivo; procedure, shortened: as §1
Mus musculus [16] = assay: Neurotoxicity in CF1 mouse at 100 mg/kg, ip after 0.5 hrs by rotarod test; type: toxicity, organism-based; set-up: dose 100 mg/kg, route intraperitoneal; conditions: in vivo; procedure, shortened: as §1
Mus musculus [17] = assay: Neurotoxicity in CF1 mouse at 300 mg/kg, ip after 0.5 hrs by rotarod test; type: toxicity, organism-based; set-up: dose 300 mg/kg, route intraperitoneal; conditions: in vivo; procedure, shortened: as §1
Mus musculus [18] = assay: Neurotoxicity in CF1 mouse at 30 mg/kg, ip after 4 hrs by rotarod test; type: toxicity, organism-based; set-up: dose 30 mg/kg, route intraperitoneal; conditions: in vivo; procedure, shortened: as §1

Compound | Activity (Mus musculus [1]) | Activity (Mus musculus [2]) | Activity (Mus musculus [3]) | Activity (Mus musculus [4]) | Activity (Mus musculus [5]) | Activity (Mus musculus [6]) | Activity (Mus musculus [7]) | Activity (Mus musculus [8]) | Activity (Mus musculus [9]) | Activity (Mus musculus [10]) | Activity (Mus musculus [11]) | Activity (Mus musculus [12]) | Activity (Mus musculus [13]) | Activity (Mus musculus [14]) | Activity (Mus musculus [15]) | Activity (Mus musculus [16]) | Activity (Mus musculus [17]) | Activity (Mus musculus [18])
CCCOc1c(C(=O)N/N=C(\C)c2ccccn2)sc(C(=O)N/N=C(\C)c2ccccn2)c1OCCC | Non-toxic | Non-toxic | inactive | inactive | inactive | inactive | inactive | inactive | inactive | inactive | inactive | inactive | inactive | inactive | Non-toxic | Non-toxic | Non-toxic | Non-toxic
CCCOc1c(C(=O)N/N=C(\C)c2ccccc2)sc(C(=O)N/N=C(\C)c2ccccc2)c1OCCC | Non-toxic | Non-toxic | inactive | inactive | inactive | inactive | inactive |  | inactive | inactive | inactive | inactive | inactive | inactive | Non-toxic | Non-toxic | Non-toxic | Non-toxic
CCCOc1c(C(=O)NN=C2CC(C)Sc3sc(S(N)(=O)=O)cc32)sc(C(=O)NN=C2CC(C)Sc3sc(S(N)(=O)=O)cc32)c1OCCC (stereo not drawn) | Non-toxic | Toxic | inactive | inactive | inactive | inactive | inactive | inactive | inactive | inactive | inactive | inactive | inactive | inactive | Non-toxic | Toxic | Toxic | Non-toxic
CCCOc1c(C(=O)N/N=C/c2ccc3c(c2)c2ccccc2n3CC)sc(C(=O)N/N=C/c2ccc3c(c2)c2ccccc2n3CC)c1OCCC | Non-toxic | Non-toxic | inactive | inactive | inactive | inactive | inactive | inactive | inactive | inactive | inactive | inactive | inactive | inactive | Non-toxic | Toxic | Toxic | Non-toxic
CCCOc1c(C(=O)N/N=C(/c2ccccc2)c2ccncc2)sc(C(=O)N/N=C(\c2ccccc2)c2ccncc2)c1OCCC | Non-toxic | Non-toxic | inactive | inactive |  | inactive | inactive | inactive | inactive |  | inactive | inactive | inactive | inactive | Non-toxic | Non-toxic | Non-toxic | Non-toxic
CCCOc1c(C(=O)N/N=C(\C)c2nccs2)sc(C(=O)N/N=C(\C)c2nccs2)c1OCCC | Non-toxic | Non-toxic | inactive | inactive |  | inactive | inactive | inactive | inactive | inactive | inactive | inactive | inactive | inactive | Non-toxic | Non-toxic | Non-toxic | Non-toxic
CCCOc1c(C(=O)N/N=C\c2ccc([N+](=O)[O-])o2)sc(C(=O)N/N=C/c2ccc([N+](=O)[O-])o2)c1OCCC | Toxic | Toxic | inactive | inactive | inactive | inactive | inactive | inactive | inactive | inactive |  | inactive | inactive | inactive |  | Toxic | Toxic | Non-toxic
CCCC/C=N/NC(=O)c1sc(C(=O)N/N=C/CCCC)c(OCCC)c1OCCC | Non-toxic | Non-toxic | inactive | inactive | inactive | inactive | inactive | inactive | inactive | inactive |  | inactive | inactive | inactive | Non-toxic | Toxic | Toxic | Non-toxic
CCCOc1c(C(=O)N/N=C\c2cccs2)sc(C(=O)N/N=C/c2cccs2)c1OCCC | Non-toxic | Toxic | inactive | inactive | inactive | inactive | inactive | inactive | inactive | inactive |  | inactive | inactive | inactive | Non-toxic | Toxic | Toxic | Non-toxic
CCCOc1c(C(=O)NN=C2CCCC2)sc(C(=O)NN=C2CCCC2)c1OCCC | Non-toxic | Non-toxic | inactive | inactive | inactive | inactive | inactive |  | inactive | inactive | inactive | inactive | inactive | inactive | Non-toxic | Non-toxic | Non-toxic | Non-toxic
CCCOc1c(C(=O)N/N=C(\C)c2cc3ccccc3oc2=O)sc(C(=O)N/N=C(\C)c2cc3ccccc3oc2=O)c1OCCC | Non-toxic | Toxic | inactive | inactive | inactive | inactive | inactive |  | inactive | inactive | inactive | inactive | inactive | inactive | Non-toxic | Toxic | Toxic | Non-toxic
